According to ChEMBL document CHEMBL5055640, “Discovery of Novel Acetamide-Based Heme Oxygenase-1 Inhibitors with Potent In Vitro Antiproliferative Activity” (J Med Chem, 2021):
Active and inactive are the calls of the source. The calls are words filed in the database; no cut-off is given here.

Experiments:
[1] = tested on: A 172; experiment: Antiproliferative activity against human A172 cells assessed as reduction in cell viability at 10 uM incubated for 48 hrs by MTT assay; assay type: functional, cell-based
Method in brief: (§1)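 Cells grown in DMEM with 10% heat-inactivated FBS and penicillin/streptomycin at 37 °C, 5% CO2, seeded at 7 × 10^3 cells/well. After 24 h, treated 48 h at 1, 10 or 50 μM. MTT 0.5 mg/mL added for 4 h at 37 °C, formazan dissolved in DMSO, A570 read. Eight replicate wells per group, at least three independent experiments, % of control, mean ± SEM.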

[2] = tested on: A 172; experiment: Antiproliferative activity against human A172 cells assessed as reduction in cell viability at 50 uM incubated for 48 hrs by MTT assay; assay type: functional, cell-based; method in brief: as §1
[3] = tested on: A 172; experiment: Antiproliferative activity against human A172 cells assessed as reduction in cell viability at 1 uM incubated for 48 hrs by MTT assay; assay type: functional, cell-based; method in brief: as §1
[4] = tested on: A549; experiment: Antiproliferative activity against human A549 cells assessed as reduction in cell viability at 10 uM incubated for 48 hrs by MTT assay; assay type: functional, cell-based; method in brief: as §1
[5] = tested on: DU-145; experiment: Reduction in HO-1 expression in human DU-145 cells at 10 uM incubated for 48 hrs by Western blot analysis; assay type: functional, cell-based
Method in brief: (§2)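 Cells treated 48 h at 10 μM. Lysed in Tris/EDTA/EGTA/sucrose buffer with protease and phosphatase inhibitors, sonicated, spun. 30 μg protein resolved on 4–15% Bis-Tris gel, transferred to PVDF, probed for HO-1. Band density normalized to actin and given as fold change; three independent experiments, mean ± SEM.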

[6] = tested on: A549; experiment: Antiproliferative activity against human A549 cells assessed as reduction in cell viability at 1 uM incubated for 48 hrs by MTT assay; assay type: functional, cell-based; method in brief: as §1
[7] = tested on: U-87 MG; experiment: Antiproliferative activity against human U-87MG cells assessed as reduction in cell viability at 10 uM incubated for 48 hrs by MTT assay relative to control; assay type: functional, U-87MG ATCC; method in brief: as §1
[8] = tested on: DU-145; experiment: Antiproliferative activity against human DU145 cells assessed as reduction in cell viability at 50 uM incubated for 48 hrs by MTT assay; assay type: functional, cell-based; method in brief: as §1
[9] = tested on: U-87 MG; experiment: Antiproliferative activity against human U-87MG cells assessed as reduction in cell viability at 1 uM incubated for 48 hrs by MTT assay relative to control; assay type: functional, U-87MG ATCC; method in brief: as §1
[10] = tested on: A549; experiment: Antiproliferative activity against human A549 cells assessed as reduction in cell viability at 50 uM incubated for 48 hrs by MTT assay; assay type: functional, cell-based; method in brief: as §1
[11] = tested on: DU-145; experiment: Antiproliferative activity against human DU145 cells assessed as reduction in cell viability at 1 uM incubated for 48 hrs by MTT assay; assay type: functional, cell-based; method in brief: as §1
[12] = tested on: DU-145; experiment: Antiproliferative activity against human DU145 cells assessed as reduction in cell viability at 10 uM incubated for 48 hrs by MTT assay; assay type: functional, cell-based; method in brief: as §1
[13] = tested on: U-87 MG; experiment: Antiproliferative activity against human U-87MG cells assessed as reduction in cell viability at 50 uM incubated for 48 hrs by MTT assay relative to control; assay type: functional; details: for inhibition: U-87MG ATCC; method in brief: as §1
[14] = molecular target: T1, Heme oxygenase 2 (Rattus norvegicus, UniProt P23711); experiment: Inhibition of Sprague-Dawley rat brain microsome HO-2 assessed as bilirubin formation incubated for 60 mins by double-beam spectrophotometry; assay type: microsomes
T1 sequence (P23711 whole entry): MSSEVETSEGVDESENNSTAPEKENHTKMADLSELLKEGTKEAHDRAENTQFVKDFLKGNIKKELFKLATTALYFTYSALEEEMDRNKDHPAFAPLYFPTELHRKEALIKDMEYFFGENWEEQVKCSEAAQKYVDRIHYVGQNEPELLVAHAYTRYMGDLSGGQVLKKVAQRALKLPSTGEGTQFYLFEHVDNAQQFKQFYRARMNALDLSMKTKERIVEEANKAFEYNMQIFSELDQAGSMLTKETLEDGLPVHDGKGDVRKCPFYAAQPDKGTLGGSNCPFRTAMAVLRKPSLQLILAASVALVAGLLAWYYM

[15] = molecular target: T2, Heme oxygenase 1 (Rattus norvegicus, UniProt P06762); experiment: Inhibition of Sprague-Dawley rat spleen microsome HO-1 assessed as bilirubin formation incubated for 60 mins by double-beam spectrophotometry; assay type: microsomes
T2 sequence (P06762 whole entry): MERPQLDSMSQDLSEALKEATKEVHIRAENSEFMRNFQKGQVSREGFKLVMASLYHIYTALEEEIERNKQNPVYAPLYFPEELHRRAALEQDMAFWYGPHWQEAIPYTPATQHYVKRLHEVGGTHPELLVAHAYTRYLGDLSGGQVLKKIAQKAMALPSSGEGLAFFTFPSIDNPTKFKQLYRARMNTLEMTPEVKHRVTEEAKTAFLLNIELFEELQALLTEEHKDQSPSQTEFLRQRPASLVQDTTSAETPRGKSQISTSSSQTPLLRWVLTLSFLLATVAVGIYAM

[16] = organism: Rattus norvegicus; experiment: Selectivity index, ratio of IC50 for inhibition of Sprague-Dawley rat brain microsome HO-2 to IC50 for inhibition of Sprague-Dawley rat spleen microsome HO-1
[17] = tested on: U-87MG ATCC; experiment: Reduction in HO-1 expression in human U-87MG cells at 10 uM incubated for 48 hrs by Western blot analysis; assay type: functional, cell-based; method in brief: as §2
[18] = molecular target: T3, Heme oxygenase 1 (Homo sapiens) (UniProt P09601); experiment: Inhibition of human HO-1 activity in human U-87MG cells assessed as reduction in immunoreactivity in cytoplasm at 10 uM incubated for 48 hrs […]; assay type: cell-based
T3 sequence (whole entry): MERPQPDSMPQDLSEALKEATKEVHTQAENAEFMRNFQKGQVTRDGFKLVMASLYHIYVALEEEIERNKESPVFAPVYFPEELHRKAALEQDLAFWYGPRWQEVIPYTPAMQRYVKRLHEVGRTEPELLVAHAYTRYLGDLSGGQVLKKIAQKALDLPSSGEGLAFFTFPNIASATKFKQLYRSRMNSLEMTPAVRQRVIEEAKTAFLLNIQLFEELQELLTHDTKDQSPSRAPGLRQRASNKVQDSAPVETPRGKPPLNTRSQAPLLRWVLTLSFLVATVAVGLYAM
Method in brief: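 U87MG cells on coverslips treated 48 h at 10 μM or left untreated. Fixed in 4% paraformaldehyde, permeabilized with 0.2% Triton X-100, blocked with 0.1% BSA, probed with rabbit anti-HO-1 then Alexa Fluor 488 anti-rabbit. Nuclei counterstained with DAPI; random fields imaged by fluorescence microscopy.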

[19] = tested on: U-87 MG; experiment: Antiinvasive activity against human U-87 MG cells assessed as reduction in cell motility measured after 48 hrs by wound healing assay; assay type: functional, cell-based; details: U-87MG ATCC
Method in brief: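 Confluent U87MG monolayers (5 × 10^4 cells/well) scratched with a pipette tip, then cultured in 1% serum medium with or without 10 μM compound. Cells advancing into the wound counted at 24 and 48 h in three random high-power fields per well, duplicate wells, and expressed as % of control. Mean ± SEM.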

[20] = molecular target: T3, Heme oxygenase 1 (Homo sapiens); experiment: Inhibition of human HO-1 activity in human U-87MG cells assessed as bilirubin formation at 10 uM
[21] = tested on: U-87MG ATCC; experiment: Reduction in VEGF intracellular expression in human U-87 MG cells by Western blot analysis; assay type: functional, cell-based
Method in brief: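 U87MG cells treated 48 h with vehicle or 10 μM compound. Lysates (30 μg protein) resolved on 4–15% Bis-Tris gel and immunoblotted with goat polyclonal anti-VEGF; β-tubulin and β-actin antibodies also used.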

[22] = tested on: H5V; experiment: Antiangiogenesis activity in mouse H5V cells assessed as decrease in tube like structure formation using culture medium derived from human U-87 MG cells treated at 10 uM for 48 hrs; assay type: functional, cell-based
Method in brief: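 Conditioned medium: subconfluent U87MG cells held 48 h at 37 °C in 1% FBS medium with 10 μM compound or vehicle, then spun and frozen. Overnight-starved H5V endothelial cells seeded on reduced-growth-factor basement membrane matrix and cultured 48 h at 37 °C in the conditioned medium. Tubes counted in three random fields and expressed as % of control.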

[23] = tested on: U-87MG ATCC; experiment: Reduction in VEGF release in human U-87 MG cells by ELISA; assay type: functional, cell-based
Method in brief: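 Confluent U87MG cells in 1% FBS medium treated 48 h with 10 μM compound or vehicle. VEGF-A in the conditioned medium measured by sandwich ELISA: capture antibody, biotinylated anti-human VEGF, HRP-streptavidin, TMB substrate, absorbance at 450 nm.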

Row | SMILES | inhibition [1] | inhibition [2] | inhibition [3] | inhibition [4] | inhibition [6] | inhibition at 10 µM [7] | inhibition at 1 µM [9] | further results
1 | CN(C(=O)Cn1ccnc1)C(c1ccccc1)C1CCCCC1 (configuration not stated) | Active | Active | Active | – | – | – | – | –
2 | CN(C(=O)Cn1ccnc1)C(c1ccccc1)c1ccccc1 | Active | Active | Active | inactive | inactive | – | – | Activity [5]: Active
3 | CN(C(=O)Cn1ccnc1)C(c1ccccc1)c1ccc(OCc2ccccc2)cc1 (configuration not stated) | Active | Active | Active | inactive | inactive | 20% | 20% | inhibition [8]: Active; inhibition [10]: Active; inhibition [11]: Active; inhibition [12]: Active; inhibition [13]: Active
4 | CN(C(=O)Cn1ccnc1)C(c1ccccc1)c1ccc(I)cc1 (configuration not stated) | Active | Active | – | inactive | inactive | > 30% | > 30% | inhibition [8]: Active; inhibition [10]: Active; Activity [5]: Active; inhibition [13]: Active
5 | FC(F)(F)c1ccc(SC[C@@H]2CO[C@](CCc3ccc(Cl)cc3)(Cn3ccnc3)O2)nc1 | – | – | – | – | – | – | – | IC50 [14]: 16 µM; IC50 [15]: 2.1 µM
6 | CN(C(=O)Cn1ccnc1)C(c1ccccc1)c1ccc(OCc2ccc(Br)cc2)cc1 (configuration not stated) | Active | Active | – | inactive | inactive | 20% | 20% | inhibition [8]: Active; inhibition [10]: Active; inhibition [11]: Active; inhibition [12]: Active; inhibition [13]: Active
7 | CN(C(=O)Cn1ccnc1)c1ccccc1 | – | – | – | – | – | – | – | IC50 [15]: 2500 µM
8 | CN(C(=O)Cn1ccnc1)C(c1ccccc1)C1CCCC1 (configuration not stated) | Active | Active | Active | – | – | – | – | –
9 | O=C(Cn1ccnc1)NC(c1ccccc1)c1ccccc1 | – | – | – | – | – | – | – | Selectivity Index [16]: 0.5
10 | CN(C(=O)Cn1ccnc1)C(c1ccccc1)c1cccc(Br)c1 (configuration not stated) | inactive | inactive | inactive | inactive | inactive | > 30% | > 30% | inhibition at 50 µM [13]: > 30%
11 | CN(C(=O)Cn1ccnc1)C(c1ccccc1)c1ccc(Cl)cc1 (configuration not stated) | Active | Active | Active | inactive | inactive | > 60% | > 60% | Activity [17]: Active; inhibition [18]: Active; Activity [19]: Active; inhibition [20]: Active; Activity [21]: Active; Activity [22]: Active; Activity [23]: Active; inhibition at 50 µM [13]: > 60%
